Data as given in ChEMBL document CHEMBL4689842, “EUbOPEN Chemogenomics Library wave 1” (2021).
“And” between values parts separate entries of the source, which are not always exact repeats. Equal values may be shown once.

Test system: Fibroblast
Test: Multiplex assay against human fibroblast
Type: toxicity, cell-based
Procedure, shortened: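 On a CQ1 microscope at 37°C and 5% CO2, live cells were imaged after compound addition. They had been stained at seeding with Hoechst33342, BioTracker Green Microtubule Cytoskeleton Dye, MitoTracker Red and Annexin V Alexa Fluor 680. CellPathfinder machine-learning gating assigned cells to Hoechst high-intensity objects or normal cells, normal cells to healthy, pyknosed or fragmented nuclei, and pyknosed cells to mitotic or apoptotic. Tubulin, mitochondrial-mass and membrane-permeability phenotypes are per cents of healthy-nucleus cells.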

[1] = 12 h, 1 µM, compound concentration 1 uM, replicate 1
[2] = 12 h, 1 µM, compound concentration 1 uM, replicate 2
[3] = 12 h, 10 µM, compound concentration 10 uM, replicate 1
[4] = 12 h, 10 µM, compound concentration 10 uM, replicate 2
[5] = 24 h, 1 µM, compound concentration 1 uM, replicate 1
[6] = 24 h, 1 µM, compound concentration 1 uM, replicate 2
[7] = 24 h, 10 µM, compound concentration 10 uM, replicate 1
[8] = 24 h, 10 µM, compound concentration 10 uM, replicate 2
[9] = 48 h, 1 µM, compound concentration 1 uM, replicate 1
[10] = 48 h, 1 µM, compound concentration 1 uM, replicate 2
[11] = 48 h, 10 µM, compound concentration 10 uM, replicate 1
[12] = 48 h, 10 µM, compound concentration 10 uM, replicate 2

SMILES: CC(C)NCC(O)COc1ccc(CCOCC2CC2)cc1.Cl (stereo not drawn) [BETAXOLOL HYDROCHLORIDE]
- Population Apoptotic (%) [1]: 41%
- Population Fragmented Nuclei (%) [1]: 22%
- Population Healthy Nuclei (%) [1]: 47%
- Population Hoechst High Intensity Objects (%) [1]: 4%
- Population Membrane Permeable-Phenotype (%) [1]: 23%
- Population Mitochondria Different-Phenotype (%) [1]: 2%
- Population Mitotic Cells (%) [1]: 58%
- Population Normal (%) [1]: 95%
- Population Pyknosed Nuclei (%) [1]: 30%
- Population Tubulin-Different-Phenotype (%) [1]: 39%
- Total Cell Count [1]: 84
- Population Apoptotic (%) [2]: 100%
- Population Fragmented Nuclei (%) [2]: 2%
- Population Healthy Nuclei (%) [2]: 95%
- Population Hoechst High Intensity Objects (%) [2]: 16%
- Population Membrane Permeable-Phenotype (%) [2]: 6%
- Population Mitotic Cells (%) [2]: 0%
- Population Normal (%) [2]: 83%
- Population Pyknosed Nuclei (%) [2]: 2%
- Population Tubulin-Different-Phenotype (%) [2]: 9%
- Total Cell Count [2]: 55
- Population Apoptotic (%) [3]: 67%
- Population Fragmented Nuclei (%) [3]: 17%
- Population Healthy Nuclei (%) [3]: 55%
- Population Hoechst High Intensity Objects (%) [3]: 16%
- Population Membrane Permeable-Phenotype (%) [3]: 10%
- Population Mitochondria Different-Phenotype (%) [3]: 17%
- Population Mitotic Cells (%) [3]: 32%
- Population Normal (%) [3]: 83%
- Population Pyknosed Nuclei (%) [3]: 26%
- Population Tubulin-Different-Phenotype (%) [3]: 58%
- Total Cell Count [3]: 125
- Population Apoptotic (%) [4]: 23%
- Population Fragmented Nuclei (%) [4]: 9%
- Population Healthy Nuclei (%) [4]: 77%
- Population Hoechst High Intensity Objects (%) [4]: 7%
- Population Membrane Permeable-Phenotype (%) [4]: 5%
- Population Mitochondria Different-Phenotype (%) [4]: 72%
- Population Mitotic Cells (%) [4]: 76%
- Population Normal (%) [4]: 92%
- Population Pyknosed Nuclei (%) [4]: 13%
- Population Tubulin-Different-Phenotype (%) [4]: 49%
- Total Cell Count [4]: 107
- Population Apoptotic (%) [5]: 30%
- Population Fragmented Nuclei (%) [5]: 20%
- Population Healthy Nuclei (%) [5]: 55%
- Population Hoechst High Intensity Objects (%) [5]: 9%
- Population Membrane Permeable-Phenotype (%) [5]: 30%
- Population Mitochondria Different-Phenotype (%) [5]: 4%
- Population Mitotic Cells (%) [5]: 70%
- Population Normal (%) [5]: 90%
- Population Pyknosed Nuclei (%) [5]: 24%
- Population Tubulin-Different-Phenotype (%) [5]: 34%
- Total Cell Count [5]: 92
- Population Apoptotic (%) [6]: 33%
- Population Fragmented Nuclei (%) [6]: 3%
- Population Healthy Nuclei (%) [6]: 85%
- Population Hoechst High Intensity Objects (%) [6]: 5%
- Population Membrane Permeable-Phenotype (%) [6]: 4%
- Population Mitochondria Different-Phenotype (%) [6]: 6%
- Population Mitotic Cells (%) [6]: 66%
- Population Normal (%) [6]: 94%
- Population Pyknosed Nuclei (%) [6]: 10%
- Population Tubulin-Different-Phenotype (%) [6]: 2%
- Total Cell Count [6]: 59
- Population Apoptotic (%) [7]: 74%
- Population Fragmented Nuclei (%) [7]: 25%
- Population Healthy Nuclei (%) [7]: 50%
- Population Hoechst High Intensity Objects (%) [7]: 15%
- Population Membrane Permeable-Phenotype (%) [7]: 19%
- Population Mitochondria Different-Phenotype (%) [7]: 21%
- Population Mitotic Cells (%) [7]: 25%
- Population Normal (%) [7]: 84%
- Population Pyknosed Nuclei (%) [7]: 23%
- Population Tubulin-Different-Phenotype (%) [7]: 64%
- Total Cell Count [7]: 133
- Population Apoptotic (%) [8]: 40%
- Population Fragmented Nuclei (%) [8]: 7%
- Population Healthy Nuclei (%) [8]: 78%
- Population Hoechst High Intensity Objects (%) [8]: 5%
- Population Membrane Permeable-Phenotype (%) [8]: 5%
- Population Mitochondria Different-Phenotype (%) [8]: 78%
- Population Mitotic Cells (%) [8]: 60%
- Population Normal (%) [8]: 94%
- Population Pyknosed Nuclei (%) [8]: 15%
- Population Tubulin-Different-Phenotype (%) [8]: 46%
- Total Cell Count [8]: 106
- Population Apoptotic (%) [9]: 76%
- Population Fragmented Nuclei (%) [9]: 33%
- Population Healthy Nuclei (%) [9]: 50%
- Population Hoechst High Intensity Objects (%) [9]: 12%
- Population Membrane Permeable-Phenotype (%) [9]: 30%
- Population Mitochondria Different-Phenotype (%) [9]: 4%
- Population Mitotic Cells (%) [9]: 23%
- Population Normal (%) [9]: 87%
- Population Pyknosed Nuclei (%) [9]: 15%
- Population Tubulin-Different-Phenotype (%) [9]: 45%
- Total Cell Count [9]: 95
- Population Apoptotic (%) [10]: 83%
- Population Fragmented Nuclei (%) [10]: 27%
- Population Healthy Nuclei (%) [10]: 67%
- Population Membrane Permeable-Phenotype (%) [10]: 13%
- Population Mitochondria Different-Phenotype (%) [10]: 1%
- Population Mitotic Cells (%) [10]: 16%
- Population Pyknosed Nuclei (%) [10]: 4%
- Population Tubulin-Different-Phenotype (%) [10]: 35%
- Total Cell Count [10]: 157
- Population Apoptotic (%) [11]: 76%
- Population Fragmented Nuclei (%) [11]: 41%
- Population Healthy Nuclei (%) [11]: 50%
- Population Hoechst High Intensity Objects (%) [11]: 24%
- Population Membrane Permeable-Phenotype (%) [11]: 22%
- Population Mitochondria Different-Phenotype (%) [11]: 4%
- Population Mitotic Cells (%) [11]: 23%
- Population Normal (%) [11]: 75%
- Population Pyknosed Nuclei (%) [11]: 8%
- Population Tubulin-Different-Phenotype (%) [11]: 55%
- Total Cell Count [11]: 196
- Population Apoptotic (%) [12]: 100%
- Population Fragmented Nuclei (%) [12]: 48%
- Population Hoechst High Intensity Objects (%) [12]: 20%
- Population Membrane Permeable-Phenotype (%) [12]: 15%
- Population Mitochondria Different-Phenotype (%) [12]: 2%
- Population Mitotic Cells (%) [12]: 0%
- Population Normal (%) [12]: 79%
- Population Pyknosed Nuclei (%) [12]: 0%
- Population Tubulin-Different-Phenotype (%) [12]: 66%
- Total Cell Count [12]: 278

SMILES: C[C@@]1(C(=O)Nc2ccc(F)nc2)CCCN1c1nc(Nc2cc(C3CC3)n[nH]2)c2cccn2n1 [BMS-754807]
- Population Apoptotic (%) [1]: 63%
- Population Fragmented Nuclei (%) [1]: 36%
- Population Healthy Nuclei (%) [1]: 50%
- Population Hoechst High Intensity Objects (%) [1]: 10%
- Population Membrane Permeable-Phenotype (%) [1]: 18%
- Population Mitochondria Different-Phenotype (%) [1]: 13%
- Population Mitotic Cells (%) [1]: 36%
- Population Normal (%) [1]: 89%
- Population Pyknosed Nuclei (%) [1]: 13%
- Population Tubulin-Different-Phenotype (%) [1]: 69%
- Total Cell Count [1]: 257
- Population Apoptotic (%) [2]: 66%
- Population Fragmented Nuclei (%) [2]: 75%
- Population Healthy Nuclei (%) [2]: 16%
- Population Hoechst High Intensity Objects (%) [2]: 28%
- Population Membrane Permeable-Phenotype (%) [2]: 50%
- Population Mitochondria Different-Phenotype (%) [2]: 33%
- Population Mitotic Cells (%) [2]: 33%
- Population Normal (%) [2]: 71%
- Population Pyknosed Nuclei (%) [2]: 8%
- Population Tubulin-Different-Phenotype (%) [2]: 66%
- Total Cell Count [2]: 52
- Population Apoptotic (%) [3]: 63% and 78%
- Population Fragmented Nuclei (%) [3]: 22% and 25%
- Population Healthy Nuclei (%) [3]: 42%
- Population Hoechst High Intensity Objects (%) [3]: 16% and 15%
- Population Mitotic Cells (%) [3]: 36% and 21%
- Population Normal (%) [3]: 84%
- Population Pyknosed Nuclei (%) [3]: 34% and 16%
- Total Cell Count [3]: 75 and 165
- Population Apoptotic (%) [4]: 80% and 33%
- Population Healthy Nuclei (%) [4]: 37% and 58%
- Population Hoechst High Intensity Objects (%) [4]: 29% and 13%
- Population Membrane Permeable-Phenotype (%) [4]: 17% and 22%
- Population Normal (%) [4]: 70% and 86%
- Total Cell Count [4]: 87 and 53
- Population Apoptotic (%) [5]: 63%
- Population Fragmented Nuclei (%) [5]: 27%
- Population Healthy Nuclei (%) [5]: 55%
- Population Hoechst High Intensity Objects (%) [5]: 9%
- Population Membrane Permeable-Phenotype (%) [5]: 10%
- Population Mitochondria Different-Phenotype (%) [5]: 26%
- Population Mitotic Cells (%) [5]: 36%
- Population Normal (%) [5]: 90%
- Population Pyknosed Nuclei (%) [5]: 16%
- Population Tubulin-Different-Phenotype (%) [5]: 70%
- Total Cell Count [5]: 219
- Population Apoptotic (%) [6]: 75%
- Population Fragmented Nuclei (%) [6]: 65%
- Population Healthy Nuclei (%) [6]: 19%
- Population Hoechst High Intensity Objects (%) [6]: 40%
- Population Membrane Permeable-Phenotype (%) [6]: 40%
- Population Mitochondria Different-Phenotype (%) [6]: 40%
- Population Mitotic Cells (%) [6]: 25%
- Population Normal (%) [6]: 59%
- Population Pyknosed Nuclei (%) [6]: 15%
- Population Tubulin-Different-Phenotype (%) [6]: 60%
- Total Cell Count [6]: 44
- Population Apoptotic (%) [7]: 41% and 63%
- Population Fragmented Nuclei (%) [7]: 26% and 20%
- Population Healthy Nuclei (%) [7]: 53% and 63%
- Population Hoechst High Intensity Objects (%) [7]: 21% and 13%
- Population Membrane Permeable-Phenotype (%) [7]: 35% and 15%
- Population Mitotic Cells (%) [7]: 58% and 36%
- Population Normal (%) [7]: 78% and 86%
- Population Pyknosed Nuclei (%) [7]: 19% and 15%
- Total Cell Count [7]: 80 and 166
- Population Apoptotic (%) [8]: 60% and 37%
- Population Healthy Nuclei (%) [8]: 28% and 47%
- Population Mitochondria Different-Phenotype (%) [8]: 25% and 59%
- Population Mitotic Cells (%) [8]: 40% and 62%
- Population Normal (%) [8]: 68% and 90%
- Total Cell Count [8]: 83 and 51
- Population Apoptotic (%) [11]: 92%
- Population Fragmented Nuclei (%) [11]: 35%
- Population Healthy Nuclei (%) [11]: 39%
- Population Hoechst High Intensity Objects (%) [11]: 27%
- Population Membrane Permeable-Phenotype (%) [11]: 23%
- Population Mitochondria Different-Phenotype (%) [11]: 28%
- Population Mitotic Cells (%) [11]: 7%
- Population Normal (%) [11]: 72%
- Population Pyknosed Nuclei (%) [11]: 24%
- Population Tubulin-Different-Phenotype (%) [11]: 85%
- Total Cell Count [11]: 73
- Population Apoptotic (%) [12]: 70%
- Population Fragmented Nuclei (%) [12]: 27%
- Population Healthy Nuclei (%) [12]: 56%
- Population Hoechst High Intensity Objects (%) [12]: 9%
- Population Membrane Permeable-Phenotype (%) [12]: 24%
- Population Mitochondria Different-Phenotype (%) [12]: 43%
- Population Mitotic Cells (%) [12]: 30%
- Population Normal (%) [12]: 90%
- Population Pyknosed Nuclei (%) [12]: 15%
- Population Tubulin-Different-Phenotype (%) [12]: 100%
- Total Cell Count [12]: 72
